Assays:
D(2) dopamine receptor [1] = target: T1, D(2) dopamine receptor (Homo sapiens, UniProt P14416); assay: Displacement of [3H]-Raclopride from recombinant human dopamine D2 receptor expressed in HEK293T cell membranes co-expressing mGluR5a (unknown origin) after 1 hr by liquid scintillation counting
Summary of the method: (§1)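 Membranes (20 µg) from HEK293T cells stably expressing D2R, or D2R with mGluR5. Incubated with 2.0 nM [3H]raclopride and unlabeled ligand (0.1 nM-10 µM) for 1 h at 37 °C in 50 mM Tris-HCl pH 7.4 containing NaCl, KCl, MgCl2, CaCl2 and EDTA. Nonspecific binding defined with 1 µM haloperidol. Counted by scintillation; Ki by Cheng-Prusoff; three independent assays.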

D(2) dopamine receptor [2] = target: T1, D(2) dopamine receptor; assay: Displacement of [3H]-Raclopride from recombinant human dopamine D2 receptor expressed in HEK293T cell membranes after 1 hr by liquid scintillation counting; summary of the method: as §1
[3] = target: T2, Metabotropic glutamate receptor 5 (Homo sapiens, UniProt P41594); assay: Antagonist activity at mGluR5 (unknown origin) expressed in HEK293T cells assessed as inhibition of L-Glu-induced MAPK phosphorylation preincubated for 30 mins followed by agonist stimulation for 10 mins by Western blot analysis; format: functional, cell-based
Summary of the method: (§2)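 Cells stably expressing mGluR5 alone or with D2R, seeded at 400,000 per well, serum-starved overnight at about 70% confluence. Ligand pretreatment at 1 nM-10 µM for 30 min at 37 °C, then 10 µM L-glutamate for 7-10 min. RIPA lysates run on western blot; phospho-p44/42 MAPK signal normalized to total p44/42 MAPK. Mean ± SEM of three independent experiments.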

[4] = target: T3, D(2) dopamine receptor/Metabotropic glutamate receptor 5 (Homo sapiens, UniProt P14416+P41594); assay: Agonist activity at human dopamine D2 receptor /mGluR5a (unknown origin) expressed in HEK293T cells assessed as reduction in forskolin-induced cAMP accumulation preincubated for 15 mins followed by forskolin addition by GloSensor-based assay; format: functional, cell-based
D(2) dopamine receptor [5] = target: T1, D(2) dopamine receptor; assay: Agonist activity at human dopamine D2 receptor expressed in HEK293T cells assessed as reduction in forskolin-induced cAMP accumulation preincubated for 15 mins followed by forskolin addition by GloSensor-based assay; format: functional, cell-based
[6] = target: T2, Metabotropic glutamate receptor 5; assay: Displacement of [3H]MPEP from recombinant mGluR5 (unknown origin) expressed in HEK293T cell membranes after 1 hr by liquid scintillation counting
Summary of the method: (§3)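 Membranes (20 µg) from cells stably expressing mGluR5, with or without D2R. Incubated with 3.0 nM [3H]MPEP and unlabeled ligand (0.1 nM-100 µM) in 50 mM Tris-HCl/2 mM MgCl2, pH 7.4, for 1 h at 25 °C. Nonspecific binding defined with 10 µM MPEP. Filtration and scintillation counting; Ki via Cheng-Prusoff; three independent assays in duplicate.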

[7] = target: T3, D(2) dopamine receptor/Metabotropic glutamate receptor 5; assay: Antagonist activity at human dopamine D2 receptor /mGluR5a (unknown origin) expressed in HEK293T cells assessed as inhibition of L-Glu-induced MAPK phosphorylation preincubated for 30 mins followed by agonist stimulation for 10 mins by Western blot analysis; format: cell-based; summary of the method: as §2
[8] = target: T2, Metabotropic glutamate receptor 5; assay: Displacement of [3H]MPEP from recombinant mGluR5a (unknown origin) expressed in HEK293T cell membranes co-expressing human dopamine D2 receptor after 1 hr by liquid scintillation counting; summary of the method: as §3

T3 sequence (P14416 whole entry): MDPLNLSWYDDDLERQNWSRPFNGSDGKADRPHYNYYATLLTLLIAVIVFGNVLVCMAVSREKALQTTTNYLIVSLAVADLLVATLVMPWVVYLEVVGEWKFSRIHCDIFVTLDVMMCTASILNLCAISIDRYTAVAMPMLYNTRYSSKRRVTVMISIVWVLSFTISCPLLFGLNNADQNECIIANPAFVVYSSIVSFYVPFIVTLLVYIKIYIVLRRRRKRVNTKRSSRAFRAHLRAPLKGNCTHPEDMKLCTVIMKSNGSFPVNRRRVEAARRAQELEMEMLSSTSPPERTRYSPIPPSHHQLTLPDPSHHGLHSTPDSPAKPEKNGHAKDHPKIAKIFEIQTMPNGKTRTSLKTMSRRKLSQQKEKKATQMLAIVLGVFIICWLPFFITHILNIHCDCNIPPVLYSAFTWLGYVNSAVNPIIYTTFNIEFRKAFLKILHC
T3 sequence (P41594 whole entry): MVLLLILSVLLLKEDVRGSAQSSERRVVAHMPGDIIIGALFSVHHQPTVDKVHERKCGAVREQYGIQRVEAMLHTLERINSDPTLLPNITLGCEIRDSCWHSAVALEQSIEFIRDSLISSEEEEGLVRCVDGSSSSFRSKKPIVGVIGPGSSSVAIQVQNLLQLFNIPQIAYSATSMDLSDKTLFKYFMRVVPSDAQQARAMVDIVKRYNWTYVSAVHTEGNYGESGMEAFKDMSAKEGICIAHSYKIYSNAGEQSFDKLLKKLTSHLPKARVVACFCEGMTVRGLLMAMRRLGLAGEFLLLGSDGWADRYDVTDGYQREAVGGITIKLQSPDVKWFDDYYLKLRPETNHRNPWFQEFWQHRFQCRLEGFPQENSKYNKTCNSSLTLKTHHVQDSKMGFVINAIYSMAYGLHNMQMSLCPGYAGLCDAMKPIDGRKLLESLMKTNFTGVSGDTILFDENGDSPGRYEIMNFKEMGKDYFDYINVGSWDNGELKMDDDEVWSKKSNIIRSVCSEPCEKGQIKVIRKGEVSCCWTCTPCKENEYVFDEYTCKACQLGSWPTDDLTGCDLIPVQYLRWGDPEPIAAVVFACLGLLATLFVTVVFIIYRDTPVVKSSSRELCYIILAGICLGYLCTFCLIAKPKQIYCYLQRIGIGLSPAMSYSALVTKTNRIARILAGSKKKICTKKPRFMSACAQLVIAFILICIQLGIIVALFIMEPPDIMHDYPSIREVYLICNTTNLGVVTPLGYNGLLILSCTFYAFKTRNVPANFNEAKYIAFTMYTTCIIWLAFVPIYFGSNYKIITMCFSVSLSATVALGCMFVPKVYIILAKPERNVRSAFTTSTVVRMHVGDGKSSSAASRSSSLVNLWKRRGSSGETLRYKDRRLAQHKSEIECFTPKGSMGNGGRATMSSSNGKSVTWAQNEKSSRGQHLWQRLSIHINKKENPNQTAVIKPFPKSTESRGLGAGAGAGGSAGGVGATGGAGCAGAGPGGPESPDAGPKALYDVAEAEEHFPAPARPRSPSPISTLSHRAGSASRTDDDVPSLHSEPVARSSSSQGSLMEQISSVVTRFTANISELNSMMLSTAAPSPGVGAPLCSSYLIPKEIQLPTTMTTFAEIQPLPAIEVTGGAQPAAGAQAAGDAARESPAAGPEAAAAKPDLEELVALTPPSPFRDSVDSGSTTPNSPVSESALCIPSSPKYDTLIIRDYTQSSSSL
T1 sequence (P14416 whole entry): as the sequence (P14416 whole entry) above
T2 sequence (P41594 whole entry): as the sequence (P41594 whole entry) above

Structure (SMILES)	Ki (D(2) dopamine receptor [1]) [µM]	Ki (D(2) dopamine receptor [2]) [µM]	IC50 [3] [µM]	EC50 ([4]; read-out: EC50) [µM]	EC50 (D(2) dopamine receptor [5]; read-out: EC50) [µM]	Ki [6] [µM]	IC50 [7] [µM]	Ki [8] [µM]	EC50 [4]	EC50 (D(2) dopamine receptor [5])
COc1cc(CN2CCN(c3ccccc3OC)CC2)ccc1OCc1cn(CCOCCOCCOCCOCCOCCNC(=O)COc2cccc(C#Cc3csc(C)n3)c2)nn1	0.186	0.352	0.9	–	–	–	–	–	–	–
COc1cc(CN2CCN(c3ccccc3OC)CC2)ccc1OCc1cn(CCCCCCCCCCN(C)CCCCCNC(=O)COc2cccc(C#Cc3csc(C)n3)c2)nn1	0.252	0.398	0.31	–	–	–	–	–	–	–
Cc1nc(C#Cc2cncc(OCC(=O)NCCCCCN(C)CCCCCCCCN=[N+]=[N-])c2)cs1	–	–	2.6	–	–	5.8	4.5	5.7	–	–
CCCN(CCc1ccc(NC(=O)CCc2cn(CCCCCCCCCCN(C)CCCCCNC(=O)COc3cncc(C#Cc4csc(C)n4)c3)nn2)cc1)C1CCc2c(O)cccc2C1 (stereo unspecified)	0.171	0.079	0.32	0.032	0.0055	–	–	–	–	–
COc1cc(CN2CCN(c3ccccc3OC)CC2)ccc1OCc1cn(CCOCCOCCOCCNC(=O)COc2cccc(C#Cc3csc(C)n3)c2)nn1	0.251	0.438	1.2	–	–	–	–	–	–	–

Continued by falling Ki (D(2) dopamine receptor [1]), values first:

Ki (D(2) dopamine receptor [1]) [µM]	Ki (D(2) dopamine receptor [2]) [µM]	IC50 [3] [µM]	EC50 ([4]; read-out: EC50) [µM]	EC50 (D(2) dopamine receptor [5]; read-out: EC50) [µM]	Ki [6] [µM]	IC50 [7] [µM]	Ki [8] [µM]	EC50 [4]	EC50 (D(2) dopamine receptor [5])	Structure (SMILES)
0.142	0.295	1.6	0.02	0.0076	–	–	–	–	–	CCCN(CCc1ccc(NC(=O)CCc2cn(CCCCCCNC(=O)COc3cncc(C#Cc4csc(C)n4)c3)nn2)cc1)C1CCc2c(O)cccc2C1 (stereo unspecified)
0.115	0.303	0.45	–	–	–	–	–	–	–	COc1cc(CN2CCN(c3ccccc3OC)CC2)ccc1OCc1cn(CCCCCCCCCCN(C)CCCCCNC(=O)COc2cncc(C#Cc3csc(C)n3)c2)nn1
0.094	0.147	0.24	–	–	–	–	–	–	–	COc1cc(CN2CCN(c3ccccc3OC)CC2)ccc1OCc1cn(CCCCCCCCN(C)CCCCCNC(=O)COc2cccc(C#Cc3csc(C)n3)c2)nn1
0.069	0.077	–	–	–	–	–	–	Not Active	Not Active	C#CCOc1ccc(CN2CCN(c3ccccc3OC)CC2)cc1OC
0.045	0.132	0.11	–	–	1	1.8	1.3	–	–	COc1cc(CN2CCN(c3ccccc3OC)CC2)ccc1OCc1cn(CCCCCCCCN(C)CCCCCNC(=O)COc2cncc(C#Cc3csc(C)n3)c2)nn1
0.019	0.017	–	0.0065	0.003	–	–	–	–	–	C#CCCC(=O)Nc1ccc(CCN(CCC)C2CCc3c(O)cccc3C2)cc1 (stereo unspecified)
0.013	0.05	0.17	0.0015	0.0033	2.3	0.62	1.1	–	–	CCCN(CCc1ccc(NC(=O)CCc2cn(CCCCCCCCN(C)CCCCCNC(=O)COc3cncc(C#Cc4csc(C)n4)c3)nn2)cc1)C1CCc2c(O)cccc2C1 (stereo unspecified)

— ChEMBL document CHEMBL4229559, “Synthesis toward Bivalent Ligands for the Dopamine D2 and Metabotropic Glutamate 5 Receptors” (J Med Chem, 2018)
